The list is not random: actives were taken first. Their share in the collection is about 5.6%.
CHOP UPR activ = activators of apoptotic CHOP UPR arm, primary screen, cell-based, CHO-CHOP luciferase reporter, luminescence, uHTS | 330,000 tested, 0.34% active | UPR activation; percent of tunicamycin response over DMSO baseline | AID 449763, 2010 | activation, % at 10 µM;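 active = at 10 µM dose, activation of 40% or more, normalized to positive control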
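Dosing – one dose, 10 µM in 0.5% DMSO · System – CHO-CHOP cells, stable luciferase reporter of PERK-eIF2a-CHOP signalling · Input – 500 cells/well · Control set – tunicamycin 10 µg/mL final as positive, DMSO-only wells as negative · Timing – 6 h compound treatment, 37 °C · Measure – % activation vs tunicamycin · Technique – luminescence read with Steady-Glo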
aDG glyco act = activators of alpha-DG glycosylation, primary screen, uHTS, Pro5-aDG cells, AlphaScreen | activation, % at 10 µM | alpha-DG glycosylation AlphaScreen (IIH6); 0% Pro5, 100% B10-LARGE cell signal | 360,000 tested, 0.22% active;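 active = activation of at least 8% versus controls, or a plate z-score of at least 8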;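 note: Pro5 are CHO cells carrying HIG-tagged alpha-DG that lacks glycosylation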
NR3A LBD binder = binders of NR3A ligand-binding domain, primary screen, biophysical, differential scanning fluorimetry, uHTS | Glutamate receptor ionotropic, NMDA 3A (GRIN3A) ligand-binding domain | NR3A LBD differential scanning fluorimetry, Tm shift; 0% = protein alone, 100% = glycine-bound protein | Tm shift relative to glycine control, % at 25 µM | 340,000 tested, 2.5% active;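 active = melting temperature shift of at least 10% of the positive control shift, at one fixed dose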
CHOP inhibitor = inhibitors of CHOP promoter induction, primary screen, cell-based, unfolded protein response, luciferase reporter | CHO-K1 CHOP-promoter luciferase, tunicamycin-induced, 15-18 h | 220,000 tested, 3.8% active | inhibition, % at 10 µM;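 active = compounds that reduced the stress-induced luciferase reporter signal by more than about 70% of percent inhibition, limit read from the data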
MPTP block = mitochondrial permeability transition pore inhibitors, primary screen, biochemical, isolated mouse mitochondria, absorbance; 360,000 tested, 1.4% active; Ca2+ swelling absorbance, 30 min; inhibition, % at 10 µM; AID 602449, 2012;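 active = inhibition of 50% or more, scaled per plate between neutral and stimulator controls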
UPR XBP1 act = activators of adaptive XBP1 UPR arm, primary screen, cell-based, CHO-XBP1 luciferase reporter, luminescence, uHTS; IRE1-XBP1 UPR activation; percent of tunicamycin response, DMSO as zero; 330,000 tested, 0.33% active; activation, % at 20 µM; AID 463104, 2010;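 active = versus positive control, 20 µM dose yields 30% or more activation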
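Test system: CHO-XBP1 luciferase reporter cells | Buffer or medium: Serum-containing F12 medium, 10% FBS | Schedule: 6 h compound exposure at 37 °C, 5% CO2 | Detection: Steady-Glo luciferase glow luminescence, 10 min after reagent addition | Read-out basis: Activation, % of tunicamycin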
CHOP inh conf = retest of CHOP induction inhibitors, confirmation, cell-based. shares compounds with CHOP inhibitor. inhibition, % at 10 µM. 2,100 tested, 45% active. CHO-CHOP promoter luciferase reporter, tunicamycin-induced, luminescence. AID 504437, 2011;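 active = mean of three repeat readings of reporter signal inhibition above a set limit, cut at about 70% in these data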
Hits are given with their value; - = inactive; . = no result shown.

SMILES	CHOP UPR activ	aDG glyco act	NR3A LBD binder	CHOP inhibitor	MPTP block	UPR XBP1 act	CHOP inh conf
CCOC(=O)c1c(C(C)(C)C)oc2ccc(O)cc12	-	-	-	104	-	-	106
N#CCCn1cc(/C=N/O)c(-c2ccc(F)cc2)n1	-	-	-	-	-	-	.
CCCCCc1cc(=O)oc2c(C(CCN3CCCCC3)c3cc(OC)c(OC)c(OC)c3)c(OC)cc(OC)c12 (stereo not given)	-	-	-	105	-	-	-
CCCCc1nc2ccccc2c(=O)n1NC(=O)c1c(O)c2ccccc2n(C)c1=O	-	-	-	98	-	-	92
NC(=O)C(C1=CCCCC1)c1ccccc1 (stereo not given)	.	-	-	.	-	.	.
O=C(COc1ccccc1)Nc1nc2cc3c(cc2s1)OCO3	-	-	14	.	-	-	.
CC(C)c1ccc(NC(=O)c2ccc(NC3=NC4CS(=O)(=O)CC4S3)cc2)cc1 (stereo not given)	-	-	16	.	-	-	.
COc1ccc(Nc2nc(NC(C)(C)C)nc(N3CCOCC3)n2)c(OC)c1	-	-	-	-	-	-	.
Cc1cc(C)cc(NC(=S)Nc2ccc3cn[nH]c3c2)c1	-	-	14.7	-	-	-	.
O=C(N/N=C/c1cccc(Cl)c1)c1c(O)c2c([nH]c1=O)CCCC2	-	-	-	98	-	-	-
COc1ccc(C(=O)NNC(=O)CSc2nnc(-c3cccnc3)n2C)cc1	-	-	-	-	-	-	.
CCN1C[C@@H]2[C@@H]3C(=O)N(C)C(=O)[C@@H]3[C@](Cc3ccccc3)(C1=O)N2C(=O)c1ccc(Br)cc1	.	-	-	.	-	.	.
O=[N+]([O-])c1cccc(S(=O)(=O)NCCc2ccccc2)c1	-	-	-	.	-	-	.
Cc1ccc(C(C)C)c(OCC(=O)N/N=C/C2CCCCC2)c1	-	-	-	100.8	-	-	70.5
O=C(N/N=C/c1cccc(F)c1)c1c(O)c2ccccc2[nH]c1=O	.	-	-	104	-	.	93
Brc1ccc(C2Nc3cccc4cccc(c34)N2)s1	.	-	-	104	-	.	-
CC1(c2ccc(OC(F)F)cc2)NC(=O)N(/N=C/c2c(O)ccc3ccccc23)C1=O (stereo not given)	-	-	12	101	-	-	96
CC(C)C(=O)Nc1ccc2c(c1)C(=O)NC2=O	-	-	-	-	-	-	.
CC(NC(=O)c1cc2cc(Br)ccc2oc1=N)c1ccccc1 (stereo not given)	-	-	-	.	-	-	.
Cc1ccc(S(=O)(=O)N2CCOCC2)cc1NC(=O)COC(=O)CCc1c[nH]c2ccccc12	-	-	-	.	-	-	.
Cc1c(C(=O)N2CCCC2)c(S(=O)(=O)Nc2ccccc2)c(C)n1C	-	-	-	.	-	-	.
FC(F)C(F)(F)C(F)(F)C(F)(F)c1cc(-c2ccccc2)n[nH]1	-	-	-	106	-	-	111
O=C(COC(=O)/C=C/c1ccc([N+](=O)[O-])cc1)Nc1ccc2[nH]c(=O)[nH]c2c1	-	-	-	.	-	-	.
Cn1c(=O)c([N+](=O)[O-])c(Cl)c2ccccc21	.	-	-	108.1	-	.	140.8
Cc1ccccc1OCC(=O)Nc1nnc(-c2ccco2)s1	-	-	-	-	-	-	.
SMILES	CHOP UPR activ	aDG glyco act	NR3A LBD binder	CHOP inhibitor	MPTP block	UPR XBP1 act	CHOP inh conf
O=C(NNC(=O)C1CCCN(S(=O)(=O)c2cccc(F)c2)C1)C1CC1 (stereo not given)	-	-	-	-	-	-	.
Cc1ccc(NC(=O)c2ccc(C#CC3(O)CCCCC3)cc2)cc1C	-	-	-	101	-	-	106
O=C(N/C(=N\O)c1ccccc1)Nc1ccc(Cl)cc1	-	-	22.6	-	-	-	.
CCCCN1C(=O)C2(NNc3ccccc3O2)c2ccccc21 (stereo not given)	-	-	-	103	-	-	-
Cc1cc(C(=O)NNC(=S)NC(=O)/C=C/c2ccccc2Cl)n[nH]1	-	-	-	108	-	-	-
Cc1sc2nc(C(C)C)nc(SCC(=O)N3CCOCC3)c2c1C	-	-	-	.	-	-	.
O=C1C2CC=CCC2C(=O)N1c1ccc(NCCc2cccc(F)c2)c([N+](=O)[O-])c1 (stereo not given)	-	-	-	-	-	-	.
COc1cccc(C(NC(C)=O)c2nc(-c3cccc(F)c3)cs2)c1 (stereo not given)	.	-	.	.	-	.	.
COc1ccc(-n2c(N)c(C(=O)NCc3ccco3)c3nc4ccccc4nc32)cc1OC	-	-	-	104.4	-	-	-
Cc1cc(C)c2c(CC(=O)Nc3ccc(Cl)cn3)coc2c1	-	-	-	97	-	-	-
O=C(O)COc1ccc(/C=N/NC(=O)c2cn(-c3ccccc3)nc2-c2ccccc2)cc1	-	-	-	.	-	-	.
Cn1c(SCC(=O)Nc2ccc(Br)cc2)nc(O)cc1=O	-	-	-	-	-	-	.
CCOC(=O)C1CCCCN1Cc1ccc(OC)c(OC)c1 (stereo not given)	-	-	-	-	-	-	.
Cc1ccc(N(C(=O)CNC(=O)c2ccco2)C(C(=O)NC2CCCCC2)c2ccncc2)cc1F (stereo not given)	-	-	-	.	-	-	.
CN(C)c1ccc(C(CNS(=O)(=O)c2ccc(F)cc2)c2c[nH]c3ccccc23)cc1 (stereo not given)	-	-	16	107	-	-	-
CC(=O)c1ccc2noc(-c3ccc(Cl)cc3)c2c1	-	-	-	-	-	-	.
C/C(=N\NC(=O)c1c(Cl)c(C)nn1C)c1ccc(NC(=O)c2ccncc2)cc1	-	-	-	-	-	-	.
CC(=O)Nc1ccc(C=NNC(=O)CCCC(=O)NN=Cc2ccc(NC(C)=O)cc2)cc1	.	-	-	.	-	.	.
Cc1noc2ncnc(N3CCCC3)c12	-	-	-	-	-	-	.
CCOC(=O)C1=C(N)Oc2c(c(=O)[nH]c3ccccc23)C1c1ccccc1 (stereo not given)	-	-	-	97	-	-	-
CCOC(=O)c1c(CN2CCOCC2)n(-c2ccccc2)c2cc(Br)c(O)cc12	-	-	-	98.7	-	-	95.4
Cc1ccc2sc(N(CCCN(C)C)C(=O)c3nc4ccccc4s3)nc2c1C	-	-	-	103.5	-	-	95.9
Cc1cc(=O)c2c(N(C)C)cccc2[nH]1	.	-	.	.	-	.	.
COc1ccc(NC(=O)CN2CCCC(C)C2)c([N+](=O)[O-])c1 (stereo not given)	-	-	-	101	-	-	-
Cc1ccc(C(=O)N/N=C/c2cccc(OC(=O)/C=C/c3ccco3)c2)cn1	-	-	-	-	-	-	.
